# The source made the active and inactive calls. No cut-off for these calls is given here.
# Experiments:
# BJ [1] = assay: Cell cycle arrest in human BJ cells expressing TERT assessed as accumulation at G0/G1 stage at 0.5 uM after 96 hrs by propidium iodide staining based flow cytometry (reference value: 86%); assay type: ADME
# BJ [2] = assay: Antiproliferative activity against human BJ cells expressing SV40 early region EHLT at 0.5 uM after 24 hrs by Coulter counter method; assay type: functional, cell-based; conditions: TDE = time-dependent effect, in the assay text read “after 2 to 8 days” for “after 24 hrs”
# Outline: (§1)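 Cells seeded at 5 ×10^4 per dish; compounds freshly dissolved and added to the medium 24 h after plating, at 0.5 μM or 3 μM (3 μM only for one derivative). Cell number by Coulter counting and viability by trypan blue exclusion daily, day 1 to day 8. Growth inhibition of treated vs untreated cells calculated at days 2, 4, 6 and 8. Representative experiments in quintuplicate, SD shown.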
# BJ [3] = assay: Delocalization of TRF1 protein from […] in human BJ cells expressing SV40 early protein EHLT by chromatin immunoprecipitation assay; assay type: functional, cell-based
# Outline: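 BJ-EHLT cells treated 24 or 72 h. Formaldehyde-crosslinked chromatin immunoprecipitated with anti-TRF1, anti-TRF2 or anti-POT1; β-actin antibody as negative control. Precipitates blotted and probed for telomeric repeats (ALU probe as nonspecific). Densitometry gives percentage of precipitated DNA relative to input (10% and 1%). Four independent experiments, SD.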
# BJ [4] = assay: Cell cycle arrest in human BJ cells expressing TERT assessed as accumulation at G2/M stage at 0.5 uM after 24 hrs by propidium iodide staining based flow cytometry (reference value: 17%); assay type: ADME
# BJ [5] = assay: Induction of DNA damage response in human BJ cells expressing SV40 early region EHLT assessed as phosphorylation of […] after 24 hrs by immunofluorescence method; assay type: functional, cell-based
# Outline: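 BJ-EHLT and BJ-hTERT fibroblasts exposed to a range of concentrations for 24 h. Fixed in 2% formaldehyde, permeabilized in 0.25% Triton X-100, immunostained for γ-H2AX and 53BP1. Percentage of positive cells scored. Three independent experiments, SD.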
# Nucleic Acid [6] = assay: Binding affinity to human 21-TT G-quadruplex DNA structure at 1:5 DNA to calf thymus DNA ratio by competitive inhibition assay; assay type: nucleic-acid assay; parameters: concentration or dose not given beside the values
# Outline: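 ESI-MS competition: quadruplex DNA and ligand each 5 μM final, plus calf thymus DNA at duplex/quadruplex ratios 1 and 5 (by phosphate concentration), in ammonium acetate. Percentage bound quadruplex and normalized bound quadruplex (N%) measured by mass spectrometry. SD over at least three independent experiments.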
# BJ [7] = assay: Cell cycle arrest in human BJ cells expressing TERT assessed as accumulation at S stage at 0.5 uM after 48 hrs by propidium iodide staining based flow cytometry (reference value: 12%); assay type: ADME
# BJ [8] = assay: Growth inhibition of human BJ cells expressing SV40 early region EHLT at 0.5 uM on day 8 by trypan blue assay; assay type: functional; conditions: 192 h, read-out: GI; outline: as §1
# M14 = assay: Cytotoxicity against human M14 cells after 4 days by clonogenic assay relative to control; assay type: functional, cell-based; conditions: M14, 96 h
# Outline: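 Clonogenic survival: cells seeded at 2 × 10^5 per dish and exposed for 4 days to 0.5-2 μM. Surviving fraction taken as absolute survival of treated over control. Four experiments, each in triplicate; mean with SD.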
# BJ [9] = assay: Cell cycle arrest in human BJ cells expressing TERT assessed as accumulation at S stage at 0.5 uM after 24 hrs by propidium iodide staining based flow cytometry (reference value: 21%); assay type: ADME
# Nucleic Acid [10] = assay: Binding affinity to human 21-TT G-quadruplex DNA structure assessed as first step association constant by electrospray ionization mass spectrometry; assay type: nucleic-acid assay
# Outline: (§2)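 ESI-MS in 150 mM ammonium acetate; DNA 5 μM final (per duplex or quadruplex unit); ligand at drug/DNA ratios 0.5 to 4. Methanol (15%) added just before injection, after binding equilibrium. K1 and K2 for 1:1 and 2:1 complexes, and % bound DNA, taken from relative peak intensities assuming equal response factors. At least three repeats.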
# BJ [11] = assay: Cell cycle arrest in human BJ cells expressing TERT assessed as accumulation at G2/M stage at 0.5 uM after 96 hrs by propidium iodide staining based flow cytometry (reference value: 4%); assay type: ADME
# [12] = target: Telomerase reverse transcriptase (Homo sapiens, UniProt O14746); assay: Inhibition of human Telomerase activity in cell free system by TRAP assay
# Outline: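 Cell-free TRAP: protein extract incubated with compound at 1 to 50 μM so telomerase elongates the substrate oligonucleotide. Before PCR, phenol/chloroform/isoamyl-alcohol (50:49:1) extraction removes the ligand and DNA is precipitated overnight at -20 °C. Amplification uses a 36 bp ITAS; products are resolved on 12% PAGE and stained with SYBR Green. Signals are corrected by the no-extract control and normalized to untreated, giving dose-response IC50. Mean of three experiments.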
# Nucleic Acid [13] = assay: Binding affinity to human DK66 duplex DNA structure assessed as first step association constant by electrospray ionization mass spectrometry; assay type: nucleic-acid assay; outline: as §2
# BJ [14] = assay: Cell cycle arrest in human BJ cells expressing TERT assessed as accumulation at G2/M stage at 0.5 uM after 48 hrs by propidium iodide staining based flow cytometry (reference value: 6%); assay type: ADME
# BJ [15] = assay: Cell cycle arrest in human BJ cells expressing TERT assessed as accumulation at S stage at 0.5 uM after 72 hrs by propidium iodide staining based flow cytometry (reference value: 10%); assay type: ADME
# BJ [16] = assay: Cell cycle arrest in human BJ cells expressing TERT assessed as accumulation at G2/M stage at 0.5 uM after 72 hrs by propidium iodide staining based flow cytometry (reference value: 5%); assay type: ADME
# Chain of Telomerase reverse transcriptase (O14746 whole entry): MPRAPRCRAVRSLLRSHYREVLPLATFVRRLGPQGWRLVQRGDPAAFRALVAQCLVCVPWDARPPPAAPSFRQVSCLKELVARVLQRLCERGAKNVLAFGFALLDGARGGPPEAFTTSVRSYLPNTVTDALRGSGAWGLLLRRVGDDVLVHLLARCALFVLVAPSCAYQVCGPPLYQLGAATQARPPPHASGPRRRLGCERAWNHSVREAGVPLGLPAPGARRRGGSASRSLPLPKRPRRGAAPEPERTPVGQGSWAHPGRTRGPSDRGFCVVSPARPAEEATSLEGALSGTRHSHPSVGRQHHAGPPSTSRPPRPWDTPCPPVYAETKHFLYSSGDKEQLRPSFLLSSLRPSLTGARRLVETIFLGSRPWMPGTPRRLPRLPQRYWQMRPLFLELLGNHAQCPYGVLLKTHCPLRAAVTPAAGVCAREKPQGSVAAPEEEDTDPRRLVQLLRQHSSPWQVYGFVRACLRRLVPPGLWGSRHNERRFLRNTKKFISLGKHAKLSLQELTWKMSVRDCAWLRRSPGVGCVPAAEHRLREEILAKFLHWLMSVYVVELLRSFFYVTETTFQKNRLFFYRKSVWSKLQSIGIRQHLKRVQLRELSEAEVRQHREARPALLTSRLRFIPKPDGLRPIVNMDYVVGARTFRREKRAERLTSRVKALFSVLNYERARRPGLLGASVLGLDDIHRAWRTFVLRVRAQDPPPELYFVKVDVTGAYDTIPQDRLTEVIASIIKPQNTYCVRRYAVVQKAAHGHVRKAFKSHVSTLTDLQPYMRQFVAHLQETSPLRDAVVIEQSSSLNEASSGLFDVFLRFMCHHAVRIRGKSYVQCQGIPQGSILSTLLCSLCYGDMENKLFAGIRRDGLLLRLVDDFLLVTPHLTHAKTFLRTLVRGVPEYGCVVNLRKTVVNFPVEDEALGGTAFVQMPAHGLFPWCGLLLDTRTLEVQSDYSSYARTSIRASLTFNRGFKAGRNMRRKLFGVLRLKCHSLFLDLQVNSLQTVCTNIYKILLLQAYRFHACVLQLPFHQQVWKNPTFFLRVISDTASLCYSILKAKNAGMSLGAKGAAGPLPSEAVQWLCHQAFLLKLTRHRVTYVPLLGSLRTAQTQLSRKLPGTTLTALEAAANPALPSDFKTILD
smiles,measurement,setting,value
O=C1c2ccc3c4ccc5c6c(cc(N7CCCCC7)c(c7ccc(c2c37)C(=O)N1CCOCCN1CCCCC1)c64)C(=O)N(CCOCCN1CCCCC1)C5=O,Activity,BJ [1],96.3%
same,Activity,BJ [2],tde
same,Activity,BJ [3],inactive
same,Activity,BJ [4],16.1%
same,Activity,BJ [5],Active
same,Activity,Nucleic Acid [6],39%
same,Activity,BJ [7],14%
same,inhibition of growth at 0.5 µM,BJ [8],50%
same,IC50,M14,0.8 µM
same,Activity,BJ [9],21.1%
same,log Ks,Nucleic Acid [10],5.8
same,Activity,BJ [11],2.2%
same,IC50,[12],10 µM
same,log Ks,Nucleic Acid [13],3.9
same,Activity,BJ [14],7.6%
same,Activity,BJ [15],7.6%
same,Activity,BJ [16],5.1%
